According to PubChem BioAssay AID743214 (The Scripps Research Institute Molecular Screening Center, 2013):
Hit rate of the full screen: of about 2,100 compounds, about 10 (0.5%) were called active. Not all results are given here. A number with no mark means an inactive call.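 How the source made its calls: active means mean triplicate inhibition above the solvent-only control wells' mean plus 3 SD (cut at about 12% in these data); inactive means the rest.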

molecular target: Disintegrin and metalloproteinase domain-containing protein 17 (Homo sapiens) (UniProt P78536); assay: ADAM17 inhibitors, counter-screen for ADAM10 exosite inhibitor project, biochemical, QFRET, high throughput (AID 743214); conditions: ADAM17 QFRET peptide cleavage, EDANS fluorescence; at 6.95 µM; active compounds read high;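 further: 0% = DMSO wells and 100% = marimastat wells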
Sequence (P78536 215-824 limits assumed): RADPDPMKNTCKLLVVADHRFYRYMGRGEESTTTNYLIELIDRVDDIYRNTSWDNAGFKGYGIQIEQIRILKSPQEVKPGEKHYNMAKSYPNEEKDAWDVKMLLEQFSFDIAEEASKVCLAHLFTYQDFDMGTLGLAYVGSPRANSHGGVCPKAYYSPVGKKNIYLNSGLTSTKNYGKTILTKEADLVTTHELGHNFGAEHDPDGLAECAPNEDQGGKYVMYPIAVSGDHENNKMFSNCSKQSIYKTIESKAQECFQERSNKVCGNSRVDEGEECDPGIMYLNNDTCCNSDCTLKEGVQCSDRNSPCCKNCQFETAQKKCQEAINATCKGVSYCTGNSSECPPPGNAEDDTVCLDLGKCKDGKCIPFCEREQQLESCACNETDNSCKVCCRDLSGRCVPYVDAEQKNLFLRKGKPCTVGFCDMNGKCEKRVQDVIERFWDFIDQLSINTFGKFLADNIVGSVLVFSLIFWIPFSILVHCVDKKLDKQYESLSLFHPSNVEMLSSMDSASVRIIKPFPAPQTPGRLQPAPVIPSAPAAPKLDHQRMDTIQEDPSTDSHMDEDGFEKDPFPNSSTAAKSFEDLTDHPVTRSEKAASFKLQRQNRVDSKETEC
Method in brief: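 System: ADAM17 protease, QFRET substrate; control set: marimastat 1 µM and DMSO wells; signal: EDANS fluorescence, excitation 359 nm, emission 460 nm; incubation: 30 min compound–enzyme preincubation, then 3 h reaction, both 25 °C; compound: single nominal compound dose of 6.95 µM; replicates: three repeats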

Compound	inhibition [%]
COc1ccc(NS(=O)(=O)c2ccc(C)c(C(=O)NNC(=O)c3csc(N4CCOCC4)n3)c2)cc1	1.55
O=C(COC(=O)CCCSc1nc2ccccc2[nH]1)Nc1ccc(Oc2ccccc2)cc1	3.79
Cc1cccc(CCNS(=O)(=O)c2ccc(S(=O)(=O)NC3CCCC3)cc2)c1	-0.14
O=C(CSCc1ccc(Br)cc1)Nc1ccc(S(=O)(=O)N2CCCCCC2)cc1	3.71
O=Cc1cn(CCOc2ccc(F)cc2)c2ccccc12	-0.11
O=C(Nc1cccc(S(=O)(=O)Nc2ccc(Cl)cc2)c1)c1ccc2c(c1)OCCO2	2.96
COc1cccc(NC(=O)CN2CCN(c3nc(-c4cccc(OC)c4)cs3)CC2)c1	2.32
Cc1ccc(NC(=O)c2nc[nH]c2C(=O)N[C@@H](CCCCNC(=O)OC(C)(C)C)C(=O)OC(C)(C)C)cc1	3.32
S=c1[nH]cc(-c2ccc(Cl)cc2)n1-c1ccccc1	0.72
CCC1(C)Cc2c(sc3nnn(CC(=O)Nc4ccc(Cl)cc4)c(=O)c23)CO1 (stereo not drawn)	1.24
CC(C)(C)N1C(=O)[C@H]2[C@@H](c3ccc(Br)cc3)N3C(=O)N(c4cccc(Cl)c4)C(=O)[C@@]3(C)[C@H]2C1=O	0.76
Cc1ccc(S(=O)(=O)N(CC(=O)Nc2cccnc2)c2ccc(Br)cc2)cc1	0.35
O=C(NCCc1ccc(Cl)cc1Cl)c1cc([N+](=O)[O-])c[nH]c1=O	0.13
O=S(=O)(c1cccc(S(=O)(=O)N2CCC(n3nnc4ccccc43)CC2)c1)N1CCCCC1	0.16
C#CCN(C[C@H]1[C@H](OC(=O)NC2CCCC2)[C@H](OC(=O)NC2CCCC2)C[C@H]2C(=O)N(c3ccccc3)C(=O)[C@@H]12)S(=O)(=O)c1ccc(C)cc1	1.32
COc1ccc([C@@H]2[C@@H]3C(=O)N(C(C)(C)C)C(=O)[C@@H]3[C@]3(Cc4ccccc4)C(=O)N(c4cccc(Br)c4)C(=O)N23)cc1	2.34
O=C(CC(O)(C(F)(F)F)C(F)(F)F)Nc1ccc(Cl)c(Cl)c1	1.21
O=S(=O)(c1ccccc1)N(Cc1cccc(F)c1)c1ccccc1	0.96
C=C(C)COc1ccc(-c2n[nH]c(C)c2-c2ccccc2)c(O)c1	3.15
COc1ccc(C(N)c2csc(NC(=O)Nc3cccc(C(F)(F)F)c3)n2)cc1 (stereo not drawn)	1.65
COC(=O)C1NN=C(C(=O)c2ccc(Br)cc2)C1c1cccc(Br)c1 (stereo not drawn)	1.16
CCC(C(=O)OCC(=O)Nc1ccccc1-c1ccccc1)c1ccccc1 (stereo not drawn)	1.36
COc1cccc(C2CC(c3ccccc3)=NN2S(=O)(=O)c2ccccc2)c1OC (stereo not drawn)	1.14
Cc1ccc(S(=O)(=O)N2CCN(C(=O)COC(=O)c3c(C)cc(C)cc3C)CC2)c(C)c1	1.25
CC(N=Cc1nc(-c2ccccc2)oc1O)c1ccccc1 (stereo not drawn)	1.57

Compound	inhibition [%]
Cc1cccc(C2c3[nH]c4ccccc4c3CCN2C(=O)c2cc(-c3cccn3C)n[nH]2)n1 (stereo not drawn)	2.55
COc1ccc([C@H]2CC(=O)C=C(c3ccc(OC(F)(F)F)cc3)C2)cc1OC	0.8
O=C(CC1SC(=Nc2ccccc2)N(Cc2ccccn2)C1=O)Nc1cccc(Cl)c1 (stereo not drawn)	2.48
COc1cc(/C=N/O)cc(Br)c1OS(=O)(=O)c1ccc(C)cc1	0.97
CC(C)C(=O)Nc1cccc(NC(=S)NC(=O)C(c2ccccc2)c2ccccc2)c1	3.08
CC(C)(C)OC(=O)N1CCC(NC(=O)c2[nH]cnc2C(=O)N[C@@H](Cc2ccccc2)C(=O)OCc2ccccc2)CC1	3.26
CCOc1ccc(N2C(=O)CC(N(CCc3ccc(OC)c(OC)c3)C(=S)Nc3ccccc3)C2=O)cc1 (stereo not drawn)	0.25
CCCC(=O)n1nc(NCc2ccc(OC)cc2)nc1NCc1ccc(OC)cc1	2.02
O=C(/C=C/c1ccc(F)cc1)NC(=S)NNC(=O)c1cccnc1	0.5
COc1cccc(NC(=O)C2C(c3ccccc3)C2(Cl)Cl)c1 (stereo not drawn)	1
CC1(C)C=Cc2c(ccc3c2OC[C@@H](c2ccc(O)cc2O)C3)O1	2.8
Cc1ccc(C)c(NC(=S)NNC(=O)c2csc(C)c2)c1	2.16
COc1ccc(S(=O)(=O)N2CCN(C(C)C(=O)Nc3ccc(C(C)C)cc3)CC2)cc1 (stereo not drawn)	1.3
COc1ccc(C(=O)NNC(=S)NC(=O)c2ccccc2)cc1	0.42
O=C1[C@H]2[C@@H](c3ccc(F)cc3)N3C(=O)N(c4ccc(C(F)(F)F)cc4)C(=O)[C@@]3(Cc3ccccc3)[C@H]2C(=O)N1C1CCCCC1	2.35
COc1cccc(CC2(CO)CCCN(Cc3ccc(OC(F)F)cc3)C2)c1 (stereo not drawn)	0.36
CC(C)Oc1cc(F)ccc1-c1cc(C(=O)Nc2cccc(Cl)c2)[nH]n1	2.81
CCOc1cc(NC(=O)c2ccccc2C(=O)O)c(OCC)cc1NC(=O)c1ccccc1F	2.06
Cc1csc(NC(=S)Nc2cccc(Cl)c2)n1	2.94
O=C(NC(Cc1c[nH]c2ccccc12)C(=O)N/N=C/c1ccc(Br)cc1)c1cccs1 (stereo not drawn)	3.25
Cc1cc(C)cc(NS(=O)(=O)c2ccc(Oc3ncc(C(F)(F)F)cc3Cl)cc2)c1	5.19
Cc1ccc(N(NC(=O)C(C)(C)O)C(=O)c2ccccc2)cc1C	-0.31
O=C1[C@H]2[C@@H](c3ccc(C(F)(F)F)cc3)N[C@]3(CCCN(Cc4ccc(Br)cc4)C3=O)[C@H]2C(=O)N1Cc1ccccc1	2.47
Cc1[nH]c2ccccc2c1C(=O)COC(=O)c1c(-c2ccccc2)noc1C	2.46
CC1(Cc2cccc(C#N)c2)C(=O)Nc2ccc(-c3cccc(C(F)(F)F)c3)cc21 (stereo not drawn)	2.64

Compound	inhibition [%]
Cc1ccc(OCc2nnc(SC/C=C/c3ccccc3)n2Cc2ccco2)cc1	2.07
Cc1ccccc1-n1c(SCC(=O)Nc2cccc3ccccc23)nc(O)cc1=O	0.79
O=C(CNC(=O)c1ccc(Cl)cc1Cl)NCC(=O)Nc1ccccc1N1CCOCC1	-0.05
Cc1cnc(C(=O)OCc2c(C)cc(C(C)(C)C)cc2C)cn1	0.19
Cc1cc(C)cc(NC(=O)CSCc2cnn(-c3ccccc3)c2-n2cccc2)c1	1.7
c1ccc2c(CCN3CCNC[C@H]3Cc3cccc4ccccc34)cccc2c1	2.24
Cc1cc(O)ccc1-c1cc(C(=O)NCc2cc(C(F)(F)F)cc(C(F)(F)F)c2)[nH]n1	1.86
Cc1cc(C)cc(NC(=S)NCCc2c[nH]c3ccccc23)c1	0.79
COc1ccc(C2CC(c3ccccc3)=NN2C(=O)COC(=O)COc2ccccc2)cc1 (stereo not drawn)	3.56
C=CC[C@H](CC(=O)N(CCO)Cc1ccccc1)C(=O)N[C@@H](COC(=O)[C@@H](CC=C)Cc1ccc(F)cc1)Cc1ccccc1	3.06
CCC(C)(C)c1ccc(Oc2ccc(NC(=O)COC(=O)C3=COCCO3)cc2)cc1	3.28
COc1ccc(Cl)cc1NC(=O)CN(C)C(=O)CCCc1c[nH]c2ccccc12	0.4
COc1ccccc1CC1(C)C(=O)Nc2ccc(OC(F)(F)F)cc21 (stereo not drawn)	0.53
CC(C)(C)OC(=O)CNC(=O)c1[nH]cnc1C(=O)N[C@@H](Cc1ccccc1)C(=O)OCc1ccccc1	2.08
C=CCC[C@@H](Cc1ccc(F)cc1)C(=O)OC[C@H](Cc1c[nH]c2ccccc12)NC(=O)[C@@H](CC=C)CC(=O)N(CCO)Cc1ccccc1	3.11
Cc1cc(Nc2ccccc2)n(C(=O)c2ccc(N)cc2)n1	0.56
O=C(NCc1ccccc1)c1onc(CSc2nc3ccccc3[nH]2)c1C(=O)NCc1ccccc1	1.52
COc1ccc(C(=O)NN2C(=O)C3C(c4ccccc4)C=CC(c4ccccc4)C3C2=O)cc1 (stereo not drawn)	2.28
N#Cc1nc(Cc2cccc3ccccc23)oc1NCc1ccc2c(c1)OCO2	2.25
CC(C)Oc1ccc(CC(=O)NNC(=S)Nc2ccc(Br)cc2)cc1	0.68
Cn1nc(C(F)(F)F)c(C(=O)Nc2cccc(C(F)(F)F)c2)c1SCc1ccc(Cl)cc1	2.65
O=C(Oc1cccc(N2C(=O)C3C4c5ccccc5C(c5ccccc54)C3C2=O)c1)c1ccco1 (stereo not drawn)	1.5
COc1cc(/C=N/n2c(C)n[nH]c2=S)ccc1OCc1ccccc1	-0.91
